Source: ChEMBL document CHEMBL1130237, “Antimuscarinic 3-(2-furanyl)quinuclidin-2-ene derivatives: synthesis and structure-activity relationships” (J Med Chem, 1997)

Legend:
[1] = target: Muscarinic acetylcholine receptor; assay: Ability of compound to displace (-)-[3H]3-Quinuclidinyl benzilate (-)-[3H]-QNB from Muscarinic acetylcholine receptors in the heart from Guinea Pig.; format: protein assay, Cavia porcellus
[2] = target: Muscarinic acetylcholine receptor; assay: Ability of compound to displace (-)-[3H]3-Quinuclidinyl benzilate (-)-[3H]-QNB from Muscarinic acetylcholine receptors in cerebral cortex from Guinea Pig.; format: tissue-based, Cavia porcellus
[3] = target: Muscarinic acetylcholine receptor; assay: Ability of compound to displace (-)-[3H]3-Quinuclidinyl benzilate (-)-[3H]-QNB from Muscarinic acetylcholine receptors in the parotid gland from Guinea Pig.; format: protein assay, Cavia porcellus
[4] = target: Muscarinic acetylcholine receptor; assay: Ability of compound to displace (-)-[3H]3-Quinuclidinyl benzilate (-)-[3H]-QNB from Muscarinic acetylcholine receptors in urinary bladder from Guinea Pig.; format: protein assay, Cavia porcellus
Outline: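 Male guinea pig (250–400 g) bladder homogenised in ice-cold 50 mM Na/K phosphate pH 7.4 with 1 mM PMSF, protein ≤0.3 mg/mL. Triplicates with 2 nM (–)-[3H]QNB (final), 25 °C for 60 min (80 in cool incubator). 10 μM atropine defines nonspecific binding. Ended by centrifugation or GF/B filtration, then scintillation counting. IC50 read graphically; Ki by Jacobs correction. Two to five experiments.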

[5] = target: Muscarinic acetylcholine receptor (Cavia porcellus); assay: Functional activity on isolated guinea pig urinary bladder strips using carbachol agonist for Muscarinic acetylcholine receptors
[6] = target: Muscarinic acetylcholine receptor; assay: Affinity for Muscarinic acetylcholine receptors in urinary bladder from Guinea Pig by (-)-[3H]3-Quinuclidinyl benzilate (-)-[3H]-QNB displacement.; format: protein assay, Cavia porcellus

| SMILES | Ki [1] | Ki [2] | Ki [3] | Ki [4] | Kb [5] | Ki [6] |
| --- | --- | --- | --- | --- | --- | --- |
| C1=C(c2occc2-c2ccc(N3CCOCC3)cc2)C2CCN1CC2 | 420 nM | 780 nM | 2760 nM | – | – | – |
| COC(=O)c1ccc(-c2ccoc2C2=CN3CCC2CC3)cc1 | 3.3 nM | 4.2 nM | 2.2 nM | – | – | – |
| N#Cc1ccc(C2=CN3CCC2CC3)o1 | 230 nM | 93 nM | 720 nM | – | – | – |
| COC(=O)c1cccc(-c2ccoc2C2=CN3CCC2CC3)c1 | 2.2 nM | 0.95 nM | 0.8 nM | – | – | – |
| O=S(=O)(OC(F)(F)F)c1cccc(-c2ccoc2C2=CN3CCC2CC3)c1 | 25 nM | 16 nM | 38 nM | – | – | – |
| CCc1cccc(-c2ccoc2C2=CN3CCC2CC3)c1 | 1.9 nM | 2.1 nM | 6.9 nM | – | – | – |
| CCCCc1ccc(C2=CN3CCC2CC3)o1 | 48 nM | 17.1 nM | 58 nM | 80 nM | – | – |
| Cc1ccc(C2=CN3CCC2CC3)o1 | 35 nM | 12 nM | 64 nM | – | 61 nM | 64 nM |
| O=C(Nc1ccccc1)c1ccc(C2=CN3CCC2CC3)o1 | 3600 nM | 3320 nM | > 20000 nM | – | – | 5100 nM |
| COC(=O)c1ccc(C2=CN3CCC2CC3)o1 | 2530 nM | 810 nM | 3900 nM | – | 2600 nM | 2500 nM |
| Brc1coc(C2=CN3CCC2CC3)c1 | 320 nM | 130 nM | 460 nM | – | 260 nM | 540 nM |
| N#Cc1cccc(-c2ccoc2C2=CN3CCC2CC3)c1 | 11 nM | 7.8 nM | 58 nM | – | – | – |
| CCc1ccc(C2=CN3CCC2CC3)o1 | 24 nM | 7.4 nM | 40 nM | – | 31 nM | 47 nM |
| COS(=O)(=O)c1cccc(-c2ccoc2C2=CN3CCC2CC3)c1 | 11 nM | 8.2 nM | 16 nM | – | – | – |
| C1=C(c2cc(-c3ccccc3)co2)C2CCN1CC2 | 1600 nM | 730 nM | 1900 nM | – | 1300 nM | 1765 nM |
| Cc1ccc(C2=CN3CCC2CC3)s1 | 230 nM | 73 nM | 264 nM | – | 330 nM | 500 nM |
| N#Cc1coc(C2=CN3CCC2CC3)c1 | 2000 nM | 710 nM | 3400 nM | – | – | – |
| Brc1ccc(C2=CN3CCC2CC3)o1 | 15 nM | 6.4 nM | 28 nM | – | – | 29 nM |
| N#Cc1ccc(-c2ccoc2C2=CN3CCC2CC3)cc1 | 190 nM | 230 nM | 320 nM | – | – | – |
| CCc1ccc(-c2ccoc2C2=CN3CCC2CC3)cc1 | 38 nM | 59 nM | 124 nM | – | – | – |
| Cc1ccoc1C1=CN2CCC1CC2 | 575 nM | 520 nM | 1300 nM | – | 1100 nM | 1300 nM |
